Where a SMILES comes first, the peptide text is derived from it.
Species on record: Rattus norvegicus
Test: Compound was evaluated for brain targeted delivery system by Tail flick latency as an index of spinal cord mediated analgesia in rats
Format: functional
How it was run: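 Male Sprague-Dawley rats, 250-300 g, housed singly at ~25 °C. Compounds in 0.2 mL propylene glycol:DMSO (2:1) given iv via tail vein, 0.0223 mmol/kg (equivalent to 7.5 mg/kg kyotorphin); dose-response range 0.0030-0.0223 mmol/kg. Tail-flick meter, beam set for 7-8 s baseline latency. Baseline 10 min pre-dose, then 15 min to 6 h. Six rats per group; mean ± SE, ANOVA.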

Compound | Latency time [s]
CC(C)CCCC(C)C1CCC2C3CC=C4CC(OC(=O)C(CCCC[n+]5cccc(C(N)=O)c5)NC(=O)C(N)Cc5ccc(O)cc5)CCC4(C)C3CCC12C (configuration not stated) | 17
CC(C)CCCC(C)C1CCC2C3CC=C4CC(OC(=O)C(CCCCN5C=CCC(C(N)=O)=C5)NC(=O)C(Cc5ccc(O)cc5)NC(=O)OC(C)(C)C)CCC4(C)C3CCC12C (configuration not stated) | 26
CC(C)CCCC(C)C1CCC2C3CC=C4CC(OC(=O)C(CCCC[n+]5cccc(C(N)=O)c5)NC(=O)[C@H](Cc5ccc(O)cc5)NC(=O)OC(C)(C)C)CCC4(C)C3CCC12C (some centres not stated) | 10
NC(=O)C1=CN(CCCC[C@H](NC(=O)[C@@H](N)Cc2ccc(O)cc2)C(=O)O)C=CC1 | 10
CC(C)CCCC(C)C1CCC2C3CC=C4CC(OC(=O)C(CCCCN)NC(=O)[C@H](Cc5ccc(O)cc5)NC(=O)OC(C)(C)C)CCC4(C)C3CCC12C (some centres not stated) | 10
NCCCC[C@H](NC(=O)[C@@H](N)Cc1ccc(O)cc1)C(=O)O (H-Tyr-Lys-OH) | 11
NC(N)=NCCC[C@H](NC(=O)[C@@H](N)Cc1ccc(O)cc1)C(=O)O [KYOTORPHIN] | 11

— ChEMBL document CHEMBL1131115, “Strategies to target kyotorphin analogues to the brain” (1998)
